Format in all cases: in vitro ADME
One data set deals with T1, hOATP1B3 (Homo sapiens, UniProt Q9NPD5).
T1 sequence (Q9NPD5 1-702): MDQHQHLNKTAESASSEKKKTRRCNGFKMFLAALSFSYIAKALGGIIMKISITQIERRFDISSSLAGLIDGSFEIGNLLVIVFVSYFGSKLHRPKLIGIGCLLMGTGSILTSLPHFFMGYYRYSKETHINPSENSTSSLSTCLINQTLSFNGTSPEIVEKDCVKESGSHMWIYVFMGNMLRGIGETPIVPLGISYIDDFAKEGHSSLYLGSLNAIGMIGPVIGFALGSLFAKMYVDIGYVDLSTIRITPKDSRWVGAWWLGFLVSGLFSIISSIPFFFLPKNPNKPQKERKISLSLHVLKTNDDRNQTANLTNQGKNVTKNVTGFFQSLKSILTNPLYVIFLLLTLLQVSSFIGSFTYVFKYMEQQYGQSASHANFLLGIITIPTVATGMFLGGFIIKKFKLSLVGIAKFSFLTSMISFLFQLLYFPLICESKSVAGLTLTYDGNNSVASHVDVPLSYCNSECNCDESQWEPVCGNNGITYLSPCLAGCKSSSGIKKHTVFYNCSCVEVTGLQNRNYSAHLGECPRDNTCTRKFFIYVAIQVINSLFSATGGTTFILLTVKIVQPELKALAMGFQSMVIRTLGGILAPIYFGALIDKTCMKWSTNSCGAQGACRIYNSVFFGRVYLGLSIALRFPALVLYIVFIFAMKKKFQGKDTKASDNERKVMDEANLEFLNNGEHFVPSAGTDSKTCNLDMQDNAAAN
The data set is described as follows: Cellular uptake and kinetics in HEK293-hOATP1B3 vs Mock cells. Particulars: 100 μmol/L, substrate if >2-fold of wild type. The essentials:
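Transfected cells and matching Mock cells were seeded at 2 × 10⁵ cells/mL and grown 2 days. After a DPBS (pH 7.4) wash and 10 min preincubation at 37 °C, cells took up 100 μmol/L test compound for 2–5 min at 37 °C. Uptake was stopped with three ice-cold DPBS washes, followed by methanol extraction and HPLC–MS. Values were normalised to BCA protein and compared with Mock.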

Another data set has as its target T2, hOATP2B1 (Homo sapiens, UniProt O94956).
T2 sequence (O94956 1-709): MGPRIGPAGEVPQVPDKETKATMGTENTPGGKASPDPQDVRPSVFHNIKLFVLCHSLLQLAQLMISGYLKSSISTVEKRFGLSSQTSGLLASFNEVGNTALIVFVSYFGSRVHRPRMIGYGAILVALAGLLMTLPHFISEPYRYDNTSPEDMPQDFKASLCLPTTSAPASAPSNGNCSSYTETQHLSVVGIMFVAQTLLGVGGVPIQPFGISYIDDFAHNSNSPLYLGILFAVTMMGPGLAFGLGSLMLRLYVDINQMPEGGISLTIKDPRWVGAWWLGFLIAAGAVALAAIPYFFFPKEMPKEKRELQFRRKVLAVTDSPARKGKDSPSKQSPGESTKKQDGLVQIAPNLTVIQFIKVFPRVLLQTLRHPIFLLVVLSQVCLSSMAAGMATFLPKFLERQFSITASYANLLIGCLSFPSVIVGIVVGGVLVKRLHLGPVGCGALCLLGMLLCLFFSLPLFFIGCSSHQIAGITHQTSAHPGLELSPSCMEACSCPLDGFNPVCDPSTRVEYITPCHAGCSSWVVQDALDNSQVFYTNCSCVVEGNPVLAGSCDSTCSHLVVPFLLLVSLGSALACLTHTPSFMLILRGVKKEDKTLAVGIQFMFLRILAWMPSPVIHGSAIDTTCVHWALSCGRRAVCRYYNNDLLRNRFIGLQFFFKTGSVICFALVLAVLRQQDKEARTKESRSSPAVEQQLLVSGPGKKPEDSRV
The data set is described as follows: Cellular uptake in HEK293-hOATP2B1 vs Mock cells. Particulars: 100 μmol/L, substrate if >2-fold of wild type.

In the next data set the target is T3, hOAT3 (Homo sapiens, UniProt Q8TCC7).
T3 sequence (Q8TCC7 1-542): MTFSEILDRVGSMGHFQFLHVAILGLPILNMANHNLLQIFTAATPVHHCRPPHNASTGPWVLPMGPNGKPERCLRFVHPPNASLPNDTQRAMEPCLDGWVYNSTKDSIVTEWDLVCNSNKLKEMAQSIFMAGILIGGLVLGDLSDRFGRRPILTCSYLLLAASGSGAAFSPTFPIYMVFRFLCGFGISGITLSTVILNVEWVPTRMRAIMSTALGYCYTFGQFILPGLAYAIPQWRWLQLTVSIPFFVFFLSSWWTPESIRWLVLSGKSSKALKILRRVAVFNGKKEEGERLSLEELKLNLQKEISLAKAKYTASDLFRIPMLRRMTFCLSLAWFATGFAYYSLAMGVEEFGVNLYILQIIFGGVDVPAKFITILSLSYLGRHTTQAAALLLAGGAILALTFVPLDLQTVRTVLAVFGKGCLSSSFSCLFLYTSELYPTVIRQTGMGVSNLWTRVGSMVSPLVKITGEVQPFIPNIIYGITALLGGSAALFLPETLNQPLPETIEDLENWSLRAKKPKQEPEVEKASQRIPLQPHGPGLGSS
The data set is described as follows: Inhibition of 3H-ES uptake in S2-hOAT3 cells. Particulars: for inhibition of the activity of hOAT3: 100 μmol/L IPT, ISP, 100 μg/mL AD extract, substrate 3H-ES. The essentials: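 Test compounds were made as DMSO stocks (20 mmol/L, or 10 mg/mL for extract) and diluted in PBS to a final DMSO below 0.5%. Cells were exposed at 37 °C to probe plus or minus test compound. The probe was 5 μmol/L ¹⁴C-PAH for 5 min (hOAT1) or 50 nmol/L ³H-estrone sulfate for 2 min (hOAT3, hOATP2B1). Screens used 100 μmol/L (extract 100 mg/L); IC50 came from varied concentrations. Cells were then given three cold DPBS washes, lysed in 0.1 mol/L NaOH and read by scintillation counting. Data are mean ± SD, n = 3.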

pIC50: −log10 of the molar value.

Broadly, the pIC50 is −log10 of the IC50, conventionally taken in molar units. A low value points to a high IC50. Take `CC(C)=CCOc1c2occc2cc2ccc(=O)oc12` [IPT, imperatorin]: the “accumulation in HEK293-hOATP1B3 vs HEK293 wild type” value at hOATP1B3 is reported as “no significant differences”. Moreover, on hOATP2B1, the “accumulation in HEK293-hOATP2B1 vs HEK293 wild type” value is “less than 2 fold”. Also, at hOAT3, the pIC50 is 5.56 and the “inhibition of the activity of hOAT3” value is “significantly inhibited”.
The matching figures for `CC(C)=CCOc1c2ccoc2cc2oc(=O)ccc12` [ISP, isoimperatorin]: “no significant differences”, “less than 2 fold”, 4.93 and “significantly inhibited”.

The values are drawn from paper PMC7564327 (Acta Pharmaceutica Sinica. B, 2020).
